ChEMBL document CHEMBL1122921, “Stereoselective antitumor properties in the Lewis lung carcinoma model using bis(morpholinomethyl) derivatives of tricyclic bis(dioxopiperazines)” (1985)
Several values for one entry are separate records, joined by “and”; a condition that tells them apart may be missing. Identical values can stand only once.

What was measured:
Mus musculus [1] = species on record: Mus musculus; assay: Number of mice with metastasis Out of 8 mice; assay type: functional
Summary of the method: (§1)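 Female BDF1 mice (19–21 g), 8–9 per group. Lewis lung carcinoma implanted on day 0 and the leg amputated on day 9. From day 9, 160 mg/kg ip q2d×4, given as a suspension or solution in 0.9% NaCl. Mice dying and those killed on day 50 were autopsied for body weight, lung weight, metastases (<2 or >2 mm) and metastasis incidence. Median survival and ILS were recorded, with ≥25% ILS taken as activity.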

Mus musculus [2] = species on record: Mus musculus; assay: Compound was tested against autopsying on day 50th metastasis( <2 mm size.) in mice.; assay type: functional; summary of the method: as §1
Mus musculus [3] = species on record: Mus musculus; assay: Average lung weight of mice was determined; assay type: functional
Summary of the method: (§2)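 Female BDF1 mice (19–21 g), 10 per group. Lewis lung carcinoma, 10^5 cells in 0.05 mL, implanted in the right hind leg on day 0, and the leg amputated on day 10. Dosing was 160 mg/kg ip in 0.9% NaCl made daily, either from -1 h on day 0 q2d×5 (preamputation) or from day 11 q2d×4 (postamputation). Survivors were killed and autopsied on day 50, and values were averaged over all 10 mice. ILS ≥25% is taken as activity.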

Mus musculus [4] = species on record: Mus musculus; assay: Compound was tested against autopsying on day 50th metastasis( >2 mm size.) in mice.; assay type: functional; summary of the method: as §2
Mus musculus [5] = species on record: Mus musculus; assay: Percent increase in life span was measured in mice; assay type: functional; summary of the method: as §2
Mus musculus [6] = assay: Median survival time of 10 BDF1 mice was tested after administration of compound (Postamputation schedule 160 mg/kg)
Mus musculus [7] = species on record: Mus musculus; assay: Average body weight of mice was determined; assay type: functional; summary of the method: as §1
Mus musculus [8] = species on record: Mus musculus; assay: Number of 50-day survivors Out of 8 mice; assay type: functional; summary of the method: as §1
Mus musculus [9] = species on record: Mus musculus; assay: Compound was tested against autopsying on day 50th metastasis( >2 mm size) in mice; assay type: functional
Summary of the method: (§3)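 Female BDF1 mice (19–21 g), 10 per group, were implanted with 10^5 Lewis lung cells in the right hind leg on day 0, with leg amputation on day 10. Dosing was 160 mg/kg ip, either from −1 h on day 0 q2d×5 or from day 11 q2d×4, in saline prepared daily. Survivors were killed on day 50, and lung metastases were counted by size. Values are averages over 10 mice, dying and killed.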

Mus musculus [10] = species on record: Mus musculus; assay: Compound was tested against autopsying on day 50th metastasis( <2 mm size) in mice; assay type: functional; summary of the method: as §1
Mus musculus [11] = species on record: Mus musculus; assay: Number of 50-day survivors Out of 9 mice; assay type: functional; summary of the method: as §1
Mus musculus [12] = species on record: Mus musculus; assay: Number of mice with metastasis out of 9 mice tested; assay type: functional
Summary of the method: (§4)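 Female BDF1 mice (19–21 g) were implanted with Lewis lung carcinoma on day 0 and amputated on day 9. Dosing was 160 mg/kg ip from day 9, q2d×4, as a suspension or solution in 0.9% NaCl. Dying mice and mice killed on day 50 were autopsied to count metastases (<2 mm, >2 mm) and mice bearing metastases.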

Mus musculus [13] = species on record: Mus musculus; assay: Number of mice with metastasis Out of 9 mice; assay type: functional; summary of the method: as §1
Mus musculus [14] = species on record: Mus musculus; assay: Average lung weight per mouse was determined; assay type: functional
Summary of the method: (§5)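 Female BDF1 mice (19–21 g) implanted with Lewis lung carcinoma on day 0. The tumour-bearing leg was amputated on day 9 or 10. Dosing was 160 mg/kg ip q2d in 0.9% NaCl. Dying mice were autopsied, and survivors were killed and autopsied on day 50.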

Mus musculus [15] = assay: Median survival time of 10 BDF1 mice was tested for compound (Postamputation schedule 160 mg/kg); assay type: functional; summary of the method: as §2
Mus musculus [16] = assay: Median survival time of 10 BDF1 mice was tested after administration of compound (Preamputation schedule 160 mg/kg); assay type: functional; summary of the method: as §2
Mus musculus [17] = species on record: Mus musculus; assay: Number of 50-day survivors out of 9 mice; assay type: functional; summary of the method: as §1
Mus musculus [18] = species on record: Mus musculus; assay: Compound was tested against autopsying on day 50th metastasis( <1 mm size) in mice; assay type: functional; summary of the method: as §3
Mus musculus [19] = species on record: Mus musculus; assay: (§6) Percent of mice without metastasis.; assay type: functional
Mus musculus [20] = species on record: Mus musculus; assay: Average number of metastasis per mouse.; assay type: functional; summary of the method: as §5
Mus musculus [21] = species on record: Mus musculus; assay: compound was tested against autopsying on day 50th metastasis( <[…] mm size.) in mice.; assay type: functional; summary of the method: as §4
Mus musculus [22] = species on record: Mus musculus; assay: compound was tested against autopsying on day 50th metastasis( >2 mm size.) in mice.; assay type: functional; summary of the method: as §3
Mus musculus [23] = species on record: Mus musculus; assay: compound was tested against autopsying on day 50th metastasis( <1 mm size.) in mice.; assay type: functional; summary of the method: as §3
Mus musculus [24] = species on record: Mus musculus; assay: Average lung weight per mouse.; assay type: functional; summary of the method: as §5
Mus musculus [25] = species on record: Mus musculus; assay: compound was tested against autopsying on day 50th metastasis( 1-2 mm size.) in mice.; assay type: functional; summary of the method: as §3
Mus musculus [26] = species on record: Mus musculus; assay: Number of 50-day survivors out of 10 mice; 2 mice died out of 6 with one metastasis each (5mm i.d.); assay type: functional
Mus musculus [27] = species on record: Mus musculus; assay: as §6; assay type: functional; remark: listed apart in the source
Mus musculus [28] = species on record: Mus musculus; assay: Compound was tested against autopsying on day 50th metastasis( 1-2 mm size) in mice; assay type: functional; summary of the method: as §3
Mus musculus [29] = species on record: Mus musculus; assay: Number of 50-day survivors Out of 10 mice; assay type: functional; summary of the method: as §2

Structure (SMILES)	Lung weight (Mus musculus [3]) [mg]	ILS (Mus musculus [5]) [%]	MST (Mus musculus [6]) [days]	Body weight (Mus musculus [7]) [g]	Average No. of metastasis (Mus musculus [9]) [count]	Average No. of metastasis (Mus musculus [10]) [count]	N/T (Mus musculus [11])	M/T (Mus musculus [12])	Lung weight (Mus musculus [14])	MST (Mus musculus [16]) [days]	Average No. of metastasis (Mus musculus [18]) [count]	Mice (Mus musculus [19])	Average No. of metastasis (Mus musculus [20])	Average No. of metastasis (Mus musculus [22]) [count]	also measured
O=C1CN2CCN3CC(=O)NC(=O)[C@H]3C2C(=O)N1 (stereo partly drawn)	813	34	45	17.8											M/T (Mus musculus [1]): 5; Average No. of metastasis (Mus musculus [2]): 1%; Average No. of metastasis (Mus musculus [4]): 14%; N/T (Mus musculus [8]): 3
O=C1CN2CCN3CC(=O)N(CN4CCOCC4)C(=O)[C@@H]3C2C(=O)N1CN1CCOCC1 (stereo partly drawn)	564	>49	>50	19.4	9	0	5	4							
O=C1CN2CCN3CC(=O)NC(=O)[C@@H]3C2C(=O)N1 (stereo partly drawn)	749	16	39	17.7	13	2	2								M/T (Mus musculus [13]): 7
O=C1CN2CCN3CC(=O)N(CN4CCOCC4)C(=O)[C@H]3C2C(=O)N1CN1CCOCC1 (stereo in doubt; 3)							5		754 mg and 752 mg	38.5	0.2	30% and 20%	15 and 13.8		MST (Mus musculus [15]): 35 days; N/T (Mus musculus [17]): 5
O=C1CN2CCN3CC(=O)N(CN4CCOCC4)C(=O)[C@H]3C2C(=O)N1CN1CCOCC1 (stereo in doubt; form 1)	369			19.9			7	1		39				3	Average No. of metastasis (Mus musculus [21]): 0 count
O=C1CN2CCN3CC(=O)N(CN4CCOCC4)C(=O)[C@H]3C2C(=O)N1CN1CCOCC1 (stereo in doubt; form 2)					8.3				641 mg	39	1	40%	12.8 and 7.7	4.8	Average No. of metastasis (Mus musculus [23]): 0.3 count; Lung weight (Mus musculus [24]): 538 mg; Average No. of metastasis (Mus musculus [25]): 2.6 count; N/T (Mus musculus [26]): 6; Mice (Mus musculus [27]): 40%; Average No. of metastasis (Mus musculus [28]): 3.5 count; N/T (Mus musculus [29]): 4
